Test results taken from ChEMBL document CHEMBL2384977, “Synthesis and biological evaluation of novel styryl benzimidazole derivatives as probes for imaging of neurofibrillary tangles in Alzheimer's disease” (Bioorg Med Chem, 2013).
Blank lines part the entries; values can stand above or below the compound they belong to.

How the values were obtained:
Intestine [1] = test: Biodistribution in ddY mouse intestine at 13.2 to 20.6 kBq, iv measured at 10 mins by gamma counting analysis; type: ADME, organism-based; details: in vivo
Summary of the method: (§1)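 Male ddY mice, 5 weeks old, received the 125I-labelled tracer (13.2–20.6 kBq) intravenously in the tail vein, in 100 µL saline containing ethanol. Animals were sacrificed at 2, 10, 30 and 60 min. Tissue radioactivity is expressed as %ID/g, mean (SD) of 5 animals.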

Pancreas [2] = test: Biodistribution in ddY mouse pancreas at 13.2 to 20.6 kBq, iv measured at 10 mins by gamma counting analysis; type: ADME, organism-based; details: in vivo; summary of the method: as §1
Kidney [3] = test: Biodistribution in ddY mouse kidney at 13.2 to 20.6 kBq, iv measured at 10 mins by gamma counting analysis; type: ADME, organism-based; details: in vivo; summary of the method: as §1
Lung [4] = test: Biodistribution in ddY mouse lung at 13.2 to 20.6 kBq, iv measured at 30 mins by gamma counting analysis; type: ADME, organism-based; details: in vivo, 0.5 h; summary of the method: as §1
Blood [5] = test: Biodistribution in ddY mouse blood at 13.2 to 20.6 kBq, iv measured at 60 mins by gamma counting analysis; type: ADME, organism-based; details: in vivo, 1 h; summary of the method: as §1
Liver [6] = test: Biodistribution in ddY mouse liver at 13.2 to 20.6 kBq, iv measured at 30 mins by gamma counting analysis; type: ADME, organism-based; details: in vivo, 0.5 h; summary of the method: as §1
Heart [7] = test: Biodistribution in ddY mouse heart at 13.2 to 20.6 kBq, iv measured at 30 mins by gamma counting analysis; type: ADME, organism-based; details: in vivo, 0.5 h; summary of the method: as §1
Heart [8] = test: Biodistribution in ddY mouse heart at 13.2 to 20.6 kBq, iv measured at 60 mins by gamma counting analysis; type: ADME, organism-based; details: in vivo, 1 h; summary of the method: as §1
Liver [9] = test: Biodistribution in ddY mouse liver at 13.2 to 20.6 kBq, iv measured at 60 mins by gamma counting analysis; type: ADME, organism-based; details: in vivo, 1 h; summary of the method: as §1
Spleen [10] = test: Biodistribution in ddY mouse spleen at 13.2 to 20.6 kBq, iv measured at 60 mins by gamma counting analysis; type: ADME, organism-based; details: in vivo, 1 h; summary of the method: as §1
Brain [11] = test: Biodistribution in ddY mouse brain at 13.2 to 20.6 kBq, iv measured at 30 mins by gamma counting analysis; type: ADME, organism-based; details: in vivo, 0.5 h; summary of the method: as §1
Intestine [12] = test: Biodistribution in ddY mouse intestine at 13.2 to 20.6 kBq, iv measured at 2 mins by gamma counting analysis; type: ADME, organism-based; details: in vivo; summary of the method: as §1
Liver [13] = test: Biodistribution in ddY mouse liver at 13.2 to 20.6 kBq, iv measured at 2 mins by gamma counting analysis; type: ADME, organism-based; details: in vivo; summary of the method: as §1
Kidney [14] = test: Biodistribution in ddY mouse kidney at 13.2 to 20.6 kBq, iv measured at 60 mins by gamma counting analysis; type: ADME, organism-based; details: in vivo, 1 h; summary of the method: as §1
Stomach [15] = test: Biodistribution in ddY mouse stomach at 13.2 to 20.6 kBq, iv measured per organ at 60 mins by gamma counting analysis; type: ADME, organism-based; details: in vivo, 1 h
Summary of the method: (§2)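 Male ddY mice, 5 weeks old, were injected in the tail vein with the 125I tracer (13.2–20.6 kBq) in 100 µL saline containing ethanol. Sacrifice at 2, 10, 30 and 60 min. Stomach radioactivity is expressed as %ID per whole organ, mean (SD) of 5 animals.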

Pancreas [16] = test: Biodistribution in ddY mouse pancreas at 13.2 to 20.6 kBq, iv measured at 30 mins by gamma counting analysis; type: ADME, organism-based; details: in vivo, 0.5 h; summary of the method: as §1
Blood [17] = test: Biodistribution in ddY mouse blood at 13.2 to 20.6 kBq, iv measured at 10 mins by gamma counting analysis; type: ADME, organism-based; details: in vivo; summary of the method: as §1
Lung [18] = test: Biodistribution in ddY mouse lung at 13.2 to 20.6 kBq, iv measured at 2 mins by gamma counting analysis; type: ADME, organism-based; details: in vivo; summary of the method: as §1
Stomach [19] = test: Biodistribution in ddY mouse stomach at 13.2 to 20.6 kBq, iv measured per organ at 10 mins by gamma counting analysis; type: ADME, organism-based; details: in vivo; summary of the method: as §2
Blood [20] = test: Biodistribution in ddY mouse blood at 13.2 to 20.6 kBq, iv measured at 2 mins by gamma counting analysis; type: ADME, organism-based; details: in vivo; summary of the method: as §1
Kidney [21] = test: Biodistribution in ddY mouse kidney at 13.2 to 20.6 kBq, iv measured at 2 mins by gamma counting analysis; type: ADME, organism-based; details: in vivo; summary of the method: as §1
Spleen [22] = test: Biodistribution in ddY mouse spleen at 13.2 to 20.6 kBq, iv measured at 30 mins by gamma counting analysis; type: ADME, organism-based; details: in vivo, 0.5 h; summary of the method: as §1
Intestine [23] = test: Biodistribution in ddY mouse intestine at 13.2 to 20.6 kBq, iv measured at 60 mins by gamma counting analysis; type: ADME, organism-based; details: in vivo, 1 h; summary of the method: as §1
Pancreas [24] = test: Biodistribution in ddY mouse pancreas at 13.2 to 20.6 kBq, iv measured at 60 mins by gamma counting analysis; type: ADME, organism-based; details: in vivo, 1 h; summary of the method: as §1
[25] = 1-Octanol-PBS buffer partition coefficient, log P of the compound at 0.37 MBq after 2 mins by gamma counting analysis; type: physicochemical
Brain [26] = test: Biodistribution in ddY mouse brain at 13.2 to 20.6 kBq, iv measured at 2 mins by gamma counting analysis; type: ADME, organism-based; details: in vivo; summary of the method: as §1
Blood [27] = test: Biodistribution in ddY mouse blood at 13.2 to 20.6 kBq, iv measured at 30 mins by gamma counting analysis; type: ADME, organism-based; details: in vivo, 0.5 h; summary of the method: as §1
Heart [28] = test: Biodistribution in ddY mouse heart at 13.2 to 20.6 kBq, iv measured at 2 mins by gamma counting analysis; type: ADME, organism-based; details: in vivo; summary of the method: as §1
Intestine [29] = test: Biodistribution in ddY mouse intestine at 13.2 to 20.6 kBq, iv measured at 30 mins by gamma counting analysis; type: ADME, organism-based; details: in vivo, 0.5 h; summary of the method: as §1
Stomach [30] = test: Biodistribution in ddY mouse stomach at 13.2 to 20.6 kBq, iv measured per organ at 30 mins by gamma counting analysis; type: ADME, organism-based; details: in vivo, 0.5 h; summary of the method: as §2
Heart [31] = test: Biodistribution in ddY mouse heart at 13.2 to 20.6 kBq, iv measured at 10 mins by gamma counting analysis; type: ADME, organism-based; details: in vivo; summary of the method: as §1
Stomach [32] = test: Biodistribution in ddY mouse stomach at 13.2 to 20.6 kBq, iv measured per organ at 2 mins by gamma counting analysis; type: ADME, organism-based; details: in vivo; summary of the method: as §2
Lung [33] = test: Biodistribution in ddY mouse lung at 13.2 to 20.6 kBq, iv measured at 60 mins by gamma counting analysis; type: ADME, organism-based; details: in vivo, 1 h; summary of the method: as §1
Liver [34] = test: Biodistribution in ddY mouse liver at 13.2 to 20.6 kBq, iv measured at 10 mins by gamma counting analysis; type: ADME, organism-based; details: in vivo; summary of the method: as §1
Spleen [35] = test: Biodistribution in ddY mouse spleen at 13.2 to 20.6 kBq, iv measured at 2 mins by gamma counting analysis; type: ADME, organism-based; details: in vivo; summary of the method: as §1
Kidney [36] = test: Biodistribution in ddY mouse kidney at 13.2 to 20.6 kBq, iv measured at 30 mins by gamma counting analysis; type: ADME, organism-based; details: in vivo, 0.5 h; summary of the method: as §1
Brain [37] = test: Biodistribution in ddY mouse brain at 13.2 to 20.6 kBq, iv measured at 10 mins by gamma counting analysis; type: ADME, organism-based; details: in vivo; summary of the method: as §1
Brain [38] = test: Ratio of drug level in ddY mouse brain at 13.2 to 20.6 kBq, iv measured at 2 mins to drug level in ddY mouse brain at 13.2 to 20.6 kBq, iv measured at 60 mins; type: ADME, organism-based; details: in vivo
Summary of the method: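 Tail-vein injection of the 125I tracer (13.2–20.6 kBq, saline with ethanol) into male 5-week-old ddY mice. The ratio is brain uptake (%ID/g) at 2 min divided by brain uptake at 60 min, from groups of 5 animals.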

Brain [39] = test: Biodistribution in ddY mouse brain at 13.2 to 20.6 kBq, iv measured at 60 mins by gamma counting analysis; type: ADME, organism-based; details: in vivo, 1 h; summary of the method: as §1
Lung [40] = test: Biodistribution in ddY mouse lung at 13.2 to 20.6 kBq, iv measured at 10 mins by gamma counting analysis; type: ADME, organism-based; details: in vivo; summary of the method: as §1
Pancreas [41] = test: Biodistribution in ddY mouse pancreas at 13.2 to 20.6 kBq, iv measured at 2 mins by gamma counting analysis; type: ADME, organism-based; details: in vivo; summary of the method: as §1
Spleen [42] = test: Biodistribution in ddY mouse spleen at 13.2 to 20.6 kBq, iv measured at 10 mins by gamma counting analysis; type: ADME, organism-based; details: in vivo; summary of the method: as §1

Drug uptake (Intestine [1]): 11.5 % ID/g
Drug uptake (Pancreas [2]): 2.58 % ID/g
Drug uptake (Kidney [3]): 5.85 % ID/g
Drug uptake (Lung [4]): 1.93 % ID/g
Drug uptake (Blood [5]): 1.37 % ID/g
Drug uptake (Liver [6]): 16 % ID/g
Drug uptake (Heart [7]): 1.28 % ID/g
Drug uptake (Heart [8]): 0.74 % ID/g
Drug uptake (Liver [9]): 11 % ID/g
Drug uptake (Spleen [10]): 1.74 % ID/g
Drug uptake (Brain [11]): 0.36 % ID/g
Drug uptake (Intestine [12]): 4.96 % ID/g
Drug uptake (Liver [13]): 19.9 % ID/g
Drug uptake (Kidney [14]): 2.02 % ID/g
Drug uptake (Stomach [15]): 2.97 %ID
Drug uptake (Pancreas [16]): 0.92 % ID/g
Drug uptake (Blood [17]): 2.76 % ID/g
Drug uptake (Lung [18]): 7.13 % ID/g
Drug uptake (Stomach [19]): 4.88 %ID
Drug uptake (Blood [20]): 3.65 % ID/g
Drug uptake (Kidney [21]): 11.2 % ID/g
Drug uptake (Spleen [22]): 3.13 % ID/g
Drug uptake (Intestine [23]): 30 % ID/g
Drug uptake (Pancreas [24]): 0.51 % ID/g
logP at 2 min [25]: 2
Drug uptake (Brain [26]): 4.11 % ID/g
Drug uptake (Blood [27]): 2.19 % ID/g
Drug uptake (Heart [28]): 6.68 % ID/g
Drug uptake (Intestine [29]): 28.4 % ID/g
Drug uptake (Stomach [30]): 4.65 %ID
Drug uptake (Heart [31]): 2.8 % ID/g
Drug uptake (Stomach [32]): 2.31 %ID
Drug uptake (Lung [33]): 1.32 % ID/g
Drug uptake (Liver [34]): 23.2 % ID/g
Drug uptake (Spleen [35]): 5.19 % ID/g
Drug uptake (Kidney [36]): 3.07 % ID/g
Drug uptake (Brain [37]): 1.42 % ID/g
Ratio (Brain [38]): 29.4
Drug uptake (Brain [39]): 0.14 % ID/g
Drug uptake (Lung [40]): 3.55 % ID/g
Drug uptake (Pancreas [41]): 6.8 % ID/g
Drug uptake (Spleen [42]): 4.9 % ID/g
Compound: CNc1ccc(/C=C/c2nc3ccc([125I])cc3[nH]2)cc1

logP at 2 min [25]: 3.84
Ratio (Brain [38]): 0.33
Compound: CN(C)c1ccc(/N=N/c2nc3ccc([125I])cc3s2)cc1
